High-throughput results as filed in PubChem BioAssay.
GRK2 aptamer HTS: human GRK2 inhibition via aptamer displacement. P25098. bead flow cytometry, FAM-aptamer displacement from GRK2. inhibition of aptamer binding, % at 10 µM. 330,000 compounds, 0.59% hits;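 active means inhibition of aptamer binding above 40%, roughly 3 SD of noise, on plates passing a quality check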;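 further: median bead fluorescence of bound FAM aptamer so fluorescent compounds give negative values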
DNMT1 block: DNMT1 (human) enzyme inhibition | DNMT1 molecular beacon, Hinp1I cleavage, fluorescence | inhibition (reported as % activation of signal), % at 10 µM | 360,000 compounds, 0.83% hits | AID 588458; in the data active means inhibition above about 50%
Scp-1 inhibitor: inhibitors of human Scp-1 phosphatase; Q9GZU7; Recombinant Scp1, phosphopeptide, malachite green phosphate absorbance; inhibition, % at 20 µM; 340,000 compounds, 0.88% hits;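 active means inhibition above about 50% at 20 µM, limit read from the data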;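 further: plate controls were DMSO wells with enzyme for no effect and wells lacking enzyme for full effect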
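Incubation: 45 min enzyme reaction at room temperature / System: truncated SCP-1 phosphatase (76-261aa) / Reagent: Phospho 17-mer peptide substrate / Buffer or medium: Acidic Tris acetate buffer with magnesium and detergent / Signal: absorbance at 630 nm / Doses: one concentration, 20 µM, with 1.0% DMSO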
LMPTP block: LMPTP (human) inhibition; recombinant LMPTP-A, OMFP fluorogenic substrate, fluorescence intensity; inhibition, % at 20 µM; 360,000 compounds, 0.22% hits; AID 651560;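 active means compounds that cut the enzyme signal by at least half of the control window in the single-dose screen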;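 further: plate controls were DMSO wells with enzyme plus substrate for no effect and substrate without enzyme for full effect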
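Test system – LMPTP-A enzyme · Amount – LMPTP-A at 0.625 nM final in the reaction · Buffer or medium – Bis-Tris pH 6.0, DTT, detergent · Reagent – OMFP 400 µM · Doses – single 20 µM dose · Schedule – reaction 50 min, room temperature, dark · Detection – fluorescence intensity of OMFP turnover product · Evaluation – percent inhibition versus substrate-only and uninhibited controls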
SUMO1 PPI mod: alters human SUMO1 binding to SIM partners | P63165 | SUMO1 binding to a labelled peptide, TR-FRET, 1 h | inhibition, % at 20 µM | 360,000 compounds, 0.33% hits; in the data active means inhibition above about 37%
STEP inh: inhibitors of human striatal-enriched phosphatase STEP | recombinant STEP, OMFP fluorogenic substrate, fluorescence | inhibition, % at 20 µM | 360,000 compounds, 0.25% hits;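 active means inhibition at 20 µM, scaled per plate between control wells, above about 37%, limit read from the data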;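 further: 0% = DMSO with enzyme and substrate and 100% = substrate only without enzyme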
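Material: STEP (striatal-enriched tyrosine phosphatase) enzyme, cell-free; Compound dosing: 20 µM single dose in 1% DMSO; Technique: fluorescence read at 480 nm ex / 540 nm em; Times: reaction 20 min, ambient temperature; Medium: 50 mM Bis-Tris pH 6.0 with 2.5 mM DTT and 0.005% Tween 20; Also added: OMFP at 25 µM.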
Starred values were filed as active, the others as inactive; / = no result shown. Only some compounds are listed: those with a hit (about 2.1% of all), similar ones and a draw of the others.

SMILES	GRK2 aptamer HTS	DNMT1 block	Scp-1 inhibitor	LMPTP block	SUMO1 PPI mod	STEP inh
CCOc1ccc(C(=O)CN2CCN(S(=O)(=O)c3ccc(F)cc3)CC2)cc1	0.0	-11.2	7.2	-2.8	-3.4	1.8
Cc1nc2ccc(N)cc2c(=O)n1Cc1ccc(Cl)cc1	2.0	-5.0	-9.2	1.1	-2.1	-2.7
CCCCCC(=O)Nc1cc(S(=O)(=O)O)cc2cc(S(=O)(=O)O)cc(O)c12	/	-19.0	101.9*	95.7*	118.5*	98.9*
O=C(C[n+]1ccc(CCSc2ccc(F)cc2)cc1)c1ccccc1	0.0	-47.8	16.7	53.5*	-14.7	1.1
CC(CC(=O)N1CCN(S(=O)(=O)c2ccc([N+](=O)[O-])cc2)CC1)c1ccccc1 (stereo not given)	0.0	2.8	8.1	-0.2	-38.1	6.3
N#CC1=C(N)OC2=C(C(=O)CC(c3ccccc3)C2)C1c1ccoc1 (stereo not given)	3.0	9.1	0.5	-1.4	2.8	1.3
CCOC(=O)c1c(NC(=O)c2ccco2)n(C2CCCCC2)c2nc3ccccc3nc12	4.0	39.3	-2.6	6.0	39.7*	1.0
Cn1c(=O)c2c(-c3ccccc3)n(-c3ccc(N)cc3)cc2n(C)c1=O	/	39.9	/	12.7	42.4*	3.3
Cc1ccc(NC(=O)CN2C(=O)N/C(=C/c3ccccc3OCc3cccc(C(=O)O)c3)C2=O)cc1	4.0	3.0	25.1	0.8	-16.6	0.1
O=C(CSc1ccccn1)Nc1ccc2ccccc2c1	0.0	/	/	/	/	/
O=C(Nc1ccc(Cl)cc1)N1CCN(c2ccc3nnc(-c4ccc(F)cc4)n3n2)CC1	0.0	-13.6	15.3	2.4	10.5	-3.8
O=c1[nH]c(Nc2ccccc2Cl)cc2ccccc12	10.0	85.4*	-5.9	9.3	27.7	9.8
O=C(Nc1ccnn1C1CCN(Cc2ccccc2F)CC1)C1CCCC1	0.0	-0.3	1.0	0.1	-3.1	-1.6
COCCNc1nc(NCc2cccc(OC)c2OC)c2sccc2n1	/	-3.9	/	62.2*	5.3	-2.4
Cc1nc(S/C(=C\c2ccc(-c3ccc(C(=O)O)c(Cl)c3)o2)C(=O)O)n[nH]1	/	91.4*	83.4*	9.9	57.5*	25.5
O=C(O)C1CCC(C(=O)O)SS1 (stereo not given)	/	-3.1	-5.0	-0.8	5.2	1.5
COc1ccc2c(C)cc(SCC(=O)Nc3nsc(-c4ccc(C)cc4)n3)nc2c1	45.0*	-0.5	3.4	2.8	-0.7	0.2
Cc1nn(-c2ccccc2)c(Cl)c1C(=O)OCC(=O)N(C)c1c(N)n(Cc2ccccc2)c(=O)[nH]c1=O	1.0	1.0	-6.2	0.2	0.4	-1.0
C=CC(=O)Nc1cccc(Oc2ccnc3[nH]ccc23)c1	/	20.2	9.3	19.2	56.6*	54.2*
Cn1c(=O)c2c(-c3ccccc3)n(-c3cccc(O)c3)cc2n(C)c1=O	/	-11.3	/	-0.5	-16.7	-2.4
CC(C)N1CCC2(CC1)C(C#N)=C(N)NC(S)=C2C#N	58.0*	/	/	/	/	/
Cc1cc2cc(C)c(NCCNC(=O)c3ccccc3F)nc2cc1C	0.0	-1.3	-3.1	0.4	-0.1	-1.0
c1ccc(COc2ncnc3c2ncn3CCCNC2CCN(Cc3ccccc3)CC2)cc1	/	1.5	/	-2.2	-5.5	0.2
CCCCCC#CCC#CCC#CCC#CCCCC(=O)O	50.0*	/	/	/	/	/
O=C(C1CCCN(S(=O)(=O)c2ccc(F)cc2)C1)N1CCCCC1 (stereo not given)	3.0	-3.8	-5.5	-0.9	3.1	-0.4
SMILES	GRK2 aptamer HTS	DNMT1 block	Scp-1 inhibitor	LMPTP block	SUMO1 PPI mod	STEP inh
Cc1cccc(C)c1OCc1nc2ccccc2c(=O)n1/N=C/c1ccc(OCC(=O)O)cc1	2.0	-6.5	2.7	-1.5	-0.8	-1.6
CCOC(=O)c1ccc(S(=O)(=O)NNC(=O)COc2ccc(C)cc2)cc1	92.0*	0.8	-4.6	-1.8	-1.7	0.5
CCOc1ccccc1OCCOCCOc1c(Cl)cccc1Cl	3.0	8.7	-10.4	1.2	1.0	2.0
COc1ccccc1CNc1nc(NCc2cccc(OC)c2OC)c2sccc2n1	/	-6.0	/	37.1	-3.6	1.6
Nc1c(N2CCCC2)cc(Cl)c2nonc12	0.0	78.0*	-5.8	7.9	37.5	3.8
CCN1CCN(C(=O)C(C)Nc2cc(Cl)c(OC)cc2OC)CC1 (stereo not given)	2.0	-7.2	1.8	-2.5	-17.2	-2.6
Cc1ccc(S(=O)(=O)N2CCOCC2)cc1C(=O)Nc1ccc(-c2cn3ccsc3n2)cc1	0.0	-5.0	-7.7	1.5	45.3*	-1.6
CCc1nc2c(OCc3ccccc3C)cccn2c1N(C)C(=O)c1ccc(C)cc1	/	-3.7	/	1.3	1.3	6.8
COc1ccccc1CNc1nc(NCc2cnc(C)cn2)c2sccc2n1	/	3.4	/	79.9*	2.4	-0.3
CC1C(c2ccccc2)OCCN1C(=S)NC(=O)c1ccccc1 (stereo not given)	/	-0.9	/	1.6	3.7	8.1
Cc1[nH]c2ccc(C(=O)OCC(=O)Nc3cccc(S(N)(=O)=O)c3)cc2c1C	0.0	-18.7	-5.5	1.4	60.3*	1.4
O=C1c2c(O)cccc2Cc2cccc(O)c21	3.0	94.8*	-10.0	29.9	2.0	10.4
CCc1cc(-c2nnn(CCC3COCCO3)c2C(C)(C)O)ccc1-c1cn(CCc2c[nH]c3ccccc23)nn1 (stereo not given)	/	-1.4	/	-1.8	1.0	0.1
COc1ccc(S(=O)(=O)N2CCN(CC(=O)c3ccc(O)c(O)c3)CC2)cc1	1.0	3.2	-5.1	69.9*	-2.3	2.4
COc1ccc([C@H]2C[C@H](O)[C@@H](n3cc(-c4ccc(F)cc4)nn3)CN2Cc2cccs2)cc1	/	-25.4	/	5.2	0.8	-3.2
CCOC(=O)c1c2c(n(-c3ccc(OC)cc3)c1C)C(=O)C(=O)c1ccccc1-2	/	85.7*	-13.3	21.5	13.1	8.2
CCOc1ccc(Br)cc1/C=N/O	2.0	3.1	-2.0	-0.4	-4.9	4.3
NC(=O)c1ccc(NC(=O)COC(=O)c2ccccc2SCC(=O)N2CCCC2)cc1	/	6.0	/	-2.0	-1.5	-1.9
CCC(=O)NCCc1nc2cc(NC(=O)c3ccccc3Cl)ccc2n1C	0.0	4.9	4.2	-2.1	-1.0	-4.1
COc1cc(C(=O)NCC(=O)OCC(=O)c2cccc3ccccc23)cc(OC)c1OC	5.0	6.1	-6.0	0.5	61.2*	-0.5
O=C(O)COc1ccc(/C=N/n2c(COc3ccccc3)nc3ccccc3c2=O)cc1	1.0	-0.1	0.6	-1.6	57.3*	-5.4
Fc1ccc(-[n+]2nc(Nc3ccccc3)sc2-c2c3ccccc3cc3ccccc23)cc1	8.0	-1.5	14.4	67.2*	-8.6	6.5
